hIAP activ = human IAP activation. activation factor at 10 µM. purified human IAP, CDP-Star luminescence, 30 min; hits give high values; 1 = vehicle-only enzyme, 0 = enzyme-free background. P09923. hit rate 0.16% among 330,000;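 active means activation factor of the enzyme at least 2-fold when tested at 20 µM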
Target sequence (P09923 whole entry, looked up): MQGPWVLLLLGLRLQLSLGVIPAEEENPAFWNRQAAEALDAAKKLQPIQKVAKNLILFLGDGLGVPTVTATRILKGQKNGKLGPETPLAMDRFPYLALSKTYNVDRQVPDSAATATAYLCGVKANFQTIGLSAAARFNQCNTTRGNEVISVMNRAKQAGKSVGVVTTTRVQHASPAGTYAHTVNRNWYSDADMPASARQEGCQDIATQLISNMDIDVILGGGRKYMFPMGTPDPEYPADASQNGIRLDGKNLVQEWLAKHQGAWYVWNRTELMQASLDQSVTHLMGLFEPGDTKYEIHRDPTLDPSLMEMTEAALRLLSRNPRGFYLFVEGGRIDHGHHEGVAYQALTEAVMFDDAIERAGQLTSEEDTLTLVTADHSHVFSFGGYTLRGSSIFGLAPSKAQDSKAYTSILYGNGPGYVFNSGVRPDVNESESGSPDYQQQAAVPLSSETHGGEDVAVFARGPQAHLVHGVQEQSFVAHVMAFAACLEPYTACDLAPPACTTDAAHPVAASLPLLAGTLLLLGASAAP
mIAP act = increases mouse intestinal alkaline phosphatase activity | muIAP, CDP-Star luminescence, 30 min; hits give high values; 1 = vehicle-only enzyme signal, 0 = enzyme-free wells | activation factor at 10 µM | hit rate 0.24% among 330,000 | AID 2805;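 active means activation factor of at least 2 at 20 µM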
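Assay system: mouse IAP enzyme; reagent: chemiluminescent substrate CDP-Star; dosing: test compounds delivered from DMSO solution; schedule: 30 min at room temperature; measured by: luminescence from enzymatic CDP-Star hydrolysis; controls: DMSO-only wells and no-enzyme negative control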
hIAP inh = human IAP inhibition | hit rate 0.12% among 330,000 | P09923 | AID 2544 | purified IAP, CDP-Star luminescence, 30 min | inhibition, % at 10 µM;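 active means inhibition reaching a set limit with compound at 10 µM in the primary screen, cut at about 35% in these data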;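 further: plate controls were DMSO wells with enzyme for no effect and no-enzyme buffer wells for full effect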
bIAP act = increases bovine intestinal alkaline phosphatase activity; hit rate 0.17% among 200,000; activation factor at 20 µM; purified bovine IAP, CDP-star luminescence, 30 min; hits give high values; fold of DMSO-control signal, blank-subtracted; AID 1016;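 active means activation factor of 2 or more at 20 µM, a signal rise over negative controls twice the positive control's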
mIAP inh = blocks mouse intestinal alkaline phosphatase. purified mouse IAP, CDP-Star luminescence, 30 min. inhibition, % at 10 µM. hit rate 0.2% among 330,000;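 active means inhibition of at least 40% at 10 µM in the primary screen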;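 further: plate controls were DMSO with enzyme for no effect and no enzyme wells for full effect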
bIAP inhibitor = intestinal alkaline phosphatase (bovine) inhibition; purified bovine IAP, CDP-star luminescence, 30 min; inhibition, % at 20 µM; 190,000 tested, under 10 active;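 active means over 50% inhibition of intestinal alkaline phosphatase at 20 µM in the single-dose screen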
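Assay system: bovine IAP enzyme; medium: DEA buffer 100 mM, pH 9.8, with MgCl2 1.0 mM, ZnCl2 0.02 mM; doses: 20 µM single dose; incubation: enzyme reaction for 30 min at room temperature; detection: CDP-star luminescence signal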
mIAP inh confirm = mouse IAP inhibition confirmation. inhibition, % at 10 µM. purified mouse IAP, CDP-Star luminescence, 30 min. shares compounds with mIAP inh. hit rate 4.7% among 11,000;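 active means inhibition of at least 40% at 10 µM in either of the two replicates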;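 further: plate controls were DMSO wells with enzyme for no effect and buffer wells lacking enzyme for full effect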
An asterisk follows results filed as active; i = inactive; x = no result shown. Most compounds without a hit are left out; they make up all but 0.79% or so of the library.

SMILES	hIAP activ	mIAP act	hIAP inh	bIAP act	mIAP inh	bIAP inhibitor	mIAP inh confirm
O=C1CC(N2CCN(S(=O)(=O)c3ccccc3F)CC2)C(=O)N1c1ccc(F)cc1F (stereo unspecified)	1.1	0.98	-8	x	2	x	x
Cn1nc([N+](=O)[O-])nc1S(C)(=O)=O	1.1	0.56	-13	1	44*	-4	59*
O=C(Cc1ccc2c(c1)OCO2)NN=Cc1ccc([N+](=O)[O-])o1	1.2	0.46	-15	x	54*	x	69*
COc1ccc(CN2CC[C@H]3C=CC[C@@H](C(=O)Nc4ccc(Cl)c(C(F)(F)F)c4)[C@H]3C2=O)cc1OC	0.91	2.1*	9	x	-110	x	-185
COc1ccc(OC)c(S(=O)(=O)NC(N)=NCCc2ccccc2OC)c1	1.2	0.99	-19	0.9	1	9	x
N#C/C(=C\c1ccc(N2CCCCC2)c([N+](=O)[O-])c1)c1nn(-c2ccccc2)c(N)c1C#N	0.81	0.84	19	0.9	16	12	x
CCOC(=O)c1cccnc1SCc1cc(=O)n2ccccc2n1	0.98	1	2	0.8	-4	16	x
CCN1CCCC1CNC(=O)c1cc(COc2ccc(C)c(C)c2)on1 (stereo unspecified)	1.3	0.96	-28	x	4	x	x
CCc1ccc(NC(=O)Nc2ccc3c(c2)N(C)C(=O)CS3)cc1	1.6	2.9*	-60	0.9	-187	13	-114
Cc1ccc(NC(=O)Nc2cccc3ccccc23)cc1	1	1.2	0	x	-20	x	x
CCCCNC(=O)NNC(=O)c1ccco1	1.1	1.1	-5	1.1	-7	-9	x
O=C(O)CCN1C(=O)/C(=C\c2ccc(-c3nc4ccccc4s3)o2)SC1=S	1.2	0.47	-19	0.4	53*	x	62*
COc1ccc(CC(=O)NNC(=O)c2cc(C)[nH]n2)cc1	1.4	0.79	-43	x	21	x	x
CCCn1c(NC(=O)c2ccc([N+](=O)[O-])o2)nc2ccccc21	1.1	0.87	-14	x	13	x	x
COc1ccc(CS(=O)(=O)CC(C)(O)c2ccccc2Cl)cc1 (stereo unspecified)	1	0.98	0	x	2	x	x
O=c1oc2ccccc2c(Nc2cccc(O)c2)c1[N+](=O)[O-]	0.85	0.52	15	0.7	48*	27	50*
COc1ccc(-n2c(SCC(=O)C(C)(C)C)nc3c(sc(=S)n3-c3ccccc3)c2=O)c(OC)c1	0.97	0.88	3	x	12	x	x
Fc1ccc(-c2csc(NC(=S)Nc3ccccc3)n2)cc1	0.9	0.86	10	x	14	x	x
O=C(/C=C/c1ccco1)NC(=S)Nc1ccccc1N1CCCC1	1	0.89	-2	1	11	3	x
CN(CC(=O)Nc1cccc(F)c1)C(=O)CN1C(=O)C2CC=CCC2C1=O (stereo unspecified)	0.91	1	9	x	-2	x	x
O=C(CN1C(=O)/C(=C/c2ccco2)SC1=S)Nc1ccc(O)c(C(=O)O)c1	1.2	0.25	-23	x	75*	x	76*
O=c1c(O)c(-c2ccc(O)c(O)c2)oc2cc(O)cc(O)c12	1.1	0.17	-9	x	83*	x	91*
Nc1nnc(-c2ccco2)s1	0.8	0.4	20	1.1	60*	-6	66*
OCCNCc1c(OCc2ccc(Cl)cc2)ccc2ccccc12	1.1	1.2	-5	x	-15	x	x
Cn1cnnc1SCC(=O)Nc1sc2c(c1C(N)=O)CCC2	0.86	0.43	14	1	57*	1	54*
SMILES	hIAP activ	mIAP act	hIAP inh	bIAP act	mIAP inh	bIAP inhibitor	mIAP inh confirm
O=C(CSc1nncn1-c1ccccc1)N1CCCC1	1.2	0.97	-20	x	3	x	x
Cn1c(=O)[nH]c(=O)c2c1nc(NCCN)n2CCOc1ccccc1	0.93	1.1	7	x	-10	x	x
COc1ccc(Cn2c(CCC(=O)NCCC(C)C)nc3ncccc3c2=O)cc1	0.96	0.98	4	x	2	x	x
O=c1cc(-c2ccc(O)cc2)oc2c1ccc1ccccc12	1.1	0.96	-9	x	4	x	x
Cc1ccc(NC(=S)NCc2ccc(F)cc2)cc1	1.1	1.4	-6	x	-45	x	x
C[C@H](CO)N1C[C@H](C)[C@@H](CN(C)S(=O)(=O)c2ccccc2)Oc2ccc(NC(=O)Nc3ccccc3)cc2C1=O	0.96	3.2*	4	x	-216	x	-162
O=C(Cn1nnc(-c2cccs2)n1)NNC(=O)c1ccccc1Cl	0.76	0.84	24	x	16	x	x
S=C(Nc1ccccc1Oc1ccccc1)NC1CCCC1	1.1	1.4	-5	1	-43	-1	x
O=C(CSc1nc2nn(-c3ccccc3)c(=O)c-2c2n1CCCCC2)c1ccc(O)c(O)c1	0.76	0.24	24	x	76*	x	81*
NS(=O)(=O)c1ccc(Nc2nc(-c3ccc(O)cc3O)cs2)cc1	1.1	0.59	-7	1.2	40*	-19	60*
CCCN1C2CCCC1CC(NC(=S)Nc1cccc(C)c1)C2 (stereo unspecified)	1.3	1.3	-35	0.9	-26	5	x
CC(C)(C)OC(=O)N1CCCC1C(=O)NC(Cc1ccccc1)C(=O)O (stereo unspecified)	1.1	0.99	-9	0.9	0	12	x
COc1ccc(O)c(N)c1	0.73	0.59	26	1.1	41*	-11	48*
CC1CCCC(NC(=S)Nc2ccc(SC(F)F)cc2)C1C (stereo unspecified)	1.1	8.1*	-15	0.8	i	24	-109
CC(=O)Nc1ccc(S(=O)(=O)Nc2nc3ccccc3nc2Nc2ccc(C(=O)O)c(O)c2)cc1	0.99	0.58	0	x	42*	x	50*
Cc1ccc(NC(=O)CCC(=O)NNC(=S)Nc2ccc(F)cc2)c(C)c1	1.7	1	-70	x	0	x	x
Cn1c(CNC(=O)CNC(=O)c2ccccc2F)cc(=O)n(C)c1=O	0.92	0.97	8	x	3	x	x
C[C@H]1CN([C@@H](C)CO)C(=O)c2cc(NC(=O)Nc3cccc4ccccc34)ccc2O[C@@H]1CN(C)Cc1ccc(-c2ccccc2)cc1	1	3.9*	-4	x	-288	x	-114
CCc1ccc(NC(=S)NC2CC3CCCC(C2)N3Cc2ccccc2)cc1 (stereo unspecified)	1.4	5*	-45	4.6*	-396	-364	-170
CN(Cc1ccccc1)C(=O)c1[nH]cnc1C(=O)NCc1ccccc1	1.2	0.94	-23	x	6	x	x
COc1ccc(CN2C3CCCC2CC(NC(=O)Nc2ccccc2C)C3)cc1 (stereo unspecified)	0.91	3*	9	0.9	-198	6	-143
COc1ccc(/C=C/c2nc(-c3ccccc3O)n[nH]2)cc1OC	1.6	0.89	-64	0.8	11	18	x
CC1=C(C(=O)OCc2ccccc2)C(c2cccc([N+](=O)[O-])c2)NC(=O)N1C (stereo unspecified)	1	0.88	0	x	12	x	x

High-throughput results deposited in PubChem by Sanford-Burnham Center for Chemical Genomics.
